Compound activity from PubChem.
The sample as a whole holds a higher share of hits than the screen did.
NOD2 RIPK2 PPI – inhibitors of human NOD2-RIPK2 interaction. inhibition, % at 4.98 µM. CHO BLA complementation NOD2-RIPK2, CCF4 ratio. 360,000 compounds, 0.38% hits; in the data active = inhibition above about 21%;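 also: 0% = vehicle only and 100% = reference blocker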
TLR4-MyD88 BLA – inhibitors of human TLR4-MyD88 binding. inhibition, % at 8.4 µM. 200,000 compounds, 0.18% hits. HeLa CL3-4 TLR4/MyD88 BLA complementation, FRET ratio. AID 861. O00206+Q99836; in the data active = inhibition above about 25%;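 also: 0% = vehicle and 100% = reference inhibitor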
Target sequence (O00206 whole entry, looked up): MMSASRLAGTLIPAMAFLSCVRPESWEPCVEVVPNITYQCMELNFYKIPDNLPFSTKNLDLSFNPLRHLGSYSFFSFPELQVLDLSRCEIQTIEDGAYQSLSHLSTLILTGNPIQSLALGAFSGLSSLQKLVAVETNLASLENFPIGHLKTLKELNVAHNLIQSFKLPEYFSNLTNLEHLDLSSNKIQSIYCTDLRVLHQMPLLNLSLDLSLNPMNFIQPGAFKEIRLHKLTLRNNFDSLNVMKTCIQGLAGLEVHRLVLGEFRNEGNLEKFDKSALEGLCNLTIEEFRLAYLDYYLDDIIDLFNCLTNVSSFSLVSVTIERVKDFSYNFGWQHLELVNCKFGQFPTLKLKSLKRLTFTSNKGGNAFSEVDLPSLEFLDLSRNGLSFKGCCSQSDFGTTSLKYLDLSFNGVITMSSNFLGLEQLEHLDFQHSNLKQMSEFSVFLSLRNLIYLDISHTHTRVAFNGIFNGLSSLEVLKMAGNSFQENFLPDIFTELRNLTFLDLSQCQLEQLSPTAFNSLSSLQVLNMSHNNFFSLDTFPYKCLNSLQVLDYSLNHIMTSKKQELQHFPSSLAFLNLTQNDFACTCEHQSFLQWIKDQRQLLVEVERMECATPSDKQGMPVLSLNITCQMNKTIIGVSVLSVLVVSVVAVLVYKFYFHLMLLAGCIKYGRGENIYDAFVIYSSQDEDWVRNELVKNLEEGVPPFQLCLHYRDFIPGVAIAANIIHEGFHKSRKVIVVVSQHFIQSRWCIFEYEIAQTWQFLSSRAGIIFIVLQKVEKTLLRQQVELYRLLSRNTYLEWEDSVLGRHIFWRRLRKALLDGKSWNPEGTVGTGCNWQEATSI
Target sequence (Q99836 whole entry, looked up): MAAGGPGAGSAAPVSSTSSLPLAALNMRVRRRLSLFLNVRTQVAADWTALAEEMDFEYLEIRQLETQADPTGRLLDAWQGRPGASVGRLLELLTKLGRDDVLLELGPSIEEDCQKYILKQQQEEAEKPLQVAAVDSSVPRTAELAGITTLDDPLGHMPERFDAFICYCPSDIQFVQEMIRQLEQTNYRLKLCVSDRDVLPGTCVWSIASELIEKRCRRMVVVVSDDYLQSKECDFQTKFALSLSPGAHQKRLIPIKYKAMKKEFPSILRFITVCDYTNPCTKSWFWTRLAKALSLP
CHOP inhibitor – CHOP inhibition in unfolded protein response | CHO-K1 CHOP-promoter luciferase, tunicamycin-induced, 15-18 h | inhibition, % at 10 µM | 220,000 compounds, 3.8% hits;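 active = compounds that reduced the stress-induced luciferase reporter signal by more than about 70% of percent inhibition, limit read from the data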;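 also: 0% = tunicamycin plus vehicle and 100% = wells without tunicamycin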
UPR CHOP act – apoptotic UPR (CHOP) activation; 330,000 compounds, 0.34% hits; activation, % at 10 µM; AID 449763; CHO-CHOP luciferase reporter, luminescence; percent of tunicamycin response over DMSO baseline;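 active = at 10 µM dose, activation of 40% or more, normalized to positive control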;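 also: 100% = tunicamycin at 10 µg/mL and 0% = DMSO alone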
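System: CHO CHOP reporter cells. Amount: 500 cells per well. Buffer or medium: F12 medium, 10% FBS. Compound dosing: one dose, 10 µM in 0.5% DMSO. Incubation: 6 h compound exposure at 37 °C after overnight seeding. Technique: Steady-Glo luciferase luminescence. Benchmarks: tunicamycin and DMSO controls.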
UPR XBP1 act – activators of adaptive arm of unfolded protein response (XBP1); AID 463104; 330,000 compounds, 0.33% hits; CHO-XBP1 luciferase reporter, IRE1-XBP1 UPR activation, luminescence; percent of tunicamycin response, DMSO as zero; activation, % at 20 µM;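 active = versus positive control, 20 µM dose yields 30% or more activation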;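 also: 100% = tunicamycin at 10 µg/mL and 0% = DMSO only wells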
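Material: CHO cell line with stable XBP1 luciferase reporter; buffer or medium: F12 medium containing 10% fetal bovine serum; compound: single point, 20 µM final compound, 1% DMSO; incubation: 6 h treatment, 37 °C; measured by: glow luminescence from Steady-Glo reagent; evaluation: activation, % of tunicamycin; control set: tunicamycin high, DMSO low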
TLR9-MyD88 inh – inhibitors of human TLR9-MyD88 binding; Q9NR96+Q99836; CHO BLA complementation TLR9-MyD88, CCF4 FRET ratio; inhibition, % at 4.98 µM; 340,000 compounds, 0.21% hits; AID 504734;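 active = inhibition above the mean over all tested compounds plus 3 SD, cut at about 21% in these data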;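 also: 0% = DMSO only wells and 100% = clavulanate BLA inhibitor control wells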
CHOP UPR conf – confirmation of apoptotic unfolded protein response (CHOP) activators. shares compounds with UPR CHOP act. CHO-CHOP cells, CHOP-luciferase reporter luminescence; percent of tunicamycin response, DMSO as zero. activation, % at 10 µM. 1,000 compounds, 64% hits; in the data active = activation above about 33%;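 also: 0% = DMSO wells and 100% = tunicamycin 10 µg/mL wells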
The depositor's hits bear a star; nt = no result shown.

SMILES	NOD2 RIPK2 PPI	TLR4-MyD88 BLA	CHOP inhibitor	UPR CHOP act	UPR XBP1 act	TLR9-MyD88 inh	CHOP UPR conf
Cc1ccc(-c2nn3c(C)nnc3s2)cc1NC(=O)c1ccc(-c2ccc(Cl)cc2Cl)o1	2.1	-4.3	80.6*	45.6*	51.4*	2.6	35.2*
CCOc1ccc(/C=C2\CCC(C3CCCC3)C2=O)cc1 (centres undefined)	-1.3	nt	nt	7.0	-3.6	2.3	nt
CCOC(=O)c1c(NC(=O)CSc2nnnn2-c2ccc(OC)cc2)sc(C)c1C	-8.8	-0.7	39.5	56.7*	0.7	-5.7	1.1
Oc1ccc(/C=N/Nc2ccnc3cc(Cl)ccc23)cc1O	4.0	nt	43.3	192.7*	20.0	1.0	150.7*
O=C(NCc1ccccc1)C(c1cccc2ccccc12)n1c(=O)c(-c2ccco2)nc2ccccc21 (centres undefined)	-10.8	nt	nt	nt	nt	nt	nt
CC(=O)N(C1CC(C)C(C#N)(C#N)C1(C#N)C#N)N(C)C (centres undefined)	19.0	8.2	91.7*	71.7*	-7.0	0.5	-8.8
Cc1cc(OCC(O)CN2CCN(c3ccccn3)CC2)cc(C)c1Cl (centres undefined)	8.2	nt	nt	-1.0	-8.0	-13.4	nt
O=C(NCc1ccccc1Cl)[C@H]1CCCN1C(=O)[C@H]1CCCN1C(=O)c1ccc(Cl)cc1	-3.5	nt	nt	nt	nt	nt	nt
O=C(Nc1cccc(S(=O)(=O)N2CCCCC2)c1)c1ccco1	-3.8	nt	nt	1.5	-1.5	-5.0	nt
C=CCOC(=O)c1sc(NC(=O)c2ccc(OC)cc2)nc1C	3.1	4.7	27.0	43.2*	4.8	2.2	0.3
O=C(O)c1ccc(COc2ccccc2Cl)cc1	8.8	8.5	-10.4	3.1	-0.3	3.5	nt
CCOc1ccc2nc(SC3CC(=O)N(c4ccc(C)cc4)C3=O)sc2c1 (centres undefined)	2.2	-8.9	22.4	44.8*	-7.1	-1.7	64.6*
O=C(Nc1ccc(F)cc1F)c1cc(=O)n(-c2ccccc2)c(=O)[nH]1	8.0	1.4	8.6	-0.7	-2.0	5.2	nt
COC(=O)c1c(C(=O)OC)c(-c2cccc(F)c2)n2c1CS(=O)(=O)C2	-6.7	nt	nt	-1.7	1.1	0.5	nt
Cc1cccc(N=Nc2ccc(O)c3ncccc23)c1	-11.7	6.2	104.7*	85.6*	7.5	-7.9	69.4*
CCOC(=O)C1CCN(Cc2ccc(O)c3ncccc23)CC1	4.4	3.5	nt	234.8*	5.9	6.8	142.3*
CCc1ccc2nc(N(CCCN(C)C)C(=O)c3ccc(S(=O)(=O)N(C)C4CCCCC4)cc3)sc2c1	6.2	nt	nt	112.8*	130.6*	-1.1	65.3*
Cc1c(C(=O)c2no[n+]([O-])c2C(=O)c2cnn(C)c2C)cnn1C	-0.7	-14.1	4.4	55.0*	-7.3	0.9	91.2*
CCCC1(CC)C(=O)NC(=O)N=C1N (centres undefined)	-6.4	nt	nt	nt	nt	-1.5	nt
O=[n+]1c2c(n([O-])c3cc(F)c(N4CCCC4)cc31)CCC2	-8.6	0.9	nt	40.8*	23.6	-0.8	-0.7
Cc1nn(CC(=O)N2c3ccccc3NC(=O)C2(C)C)c(C)c1[N+](=O)[O-]	-2.3	5.6	-2.1	1.9	-1.6	2.7	nt
O=C(N/N=C/c1ccc(O)c(O)c1)NC12CC3CC(CC(C3)C1)C2	-2.8	nt	nt	144.8*	41.7*	0.1	157.5*
CCOC(=O)C(Cc1ccc(O)cc1)NC(=O)CNC(=O)C1CCCN1C(=O)OC(C)(C)C (centres undefined)	-7.5	6.9	20.8	0.0	-3.0	nt	nt
COc1ccc(/C=C/C(=O)c2ccc(C(=O)/C=C/c3ccc(OC)c(OC)c3)cc2)cc1OC	-0.7	nt	nt	83.9*	5.0	3.0	138.2*
C[C@@H]1CN([C@H](C)CO)C(=O)CCCn2nncc2CO[C@H]1CN(C)Cc1ccc2cccnc2c1	-1.2	nt	nt	nt	nt	10.8	nt
SMILES	NOD2 RIPK2 PPI	TLR4-MyD88 BLA	CHOP inhibitor	UPR CHOP act	UPR XBP1 act	TLR9-MyD88 inh	CHOP UPR conf
Cc1c(C#N)c(NC(=O)CCl)n(Cc2cccs2)c1C	1.6	-5.0	53.1	86.8*	-2.2	-1.1	71.4*
CC1CCCCC1NC(=O)NC(=O)CCl (centres undefined)	5.1	-11.4	-75.2	42.1*	-1.6	-1.8	6.6
CCOc1ccc(N2C(=O)CC(Sc3nc4ccc(OCC)cc4s3)C2=O)cc1 (centres undefined)	2.3	-7.5	nt	16.6	-13.7	-6.5	nt
Cc1cccc(C2=N/C(=C\c3cccs3)C(=O)O2)c1	5.4	-11.1	21.2	1.7	-3.1	-10.5	nt
N#Cc1ccsc1NC(=O)CN1CCN(Cc2ccccc2)CC1	4.3	2.4	4.8	0.3	3.7	3.2	nt
O=C(Nc1nc(-c2ccccn2)cs1)c1ccc(Br)s1	-1.0	-0.1	-29.1	60.1*	16.6	-8.7	42.0*
Cc1cnnn1-c1ccc(C(=O)CCl)cc1	-3.0	-11.3	91.6*	131.8*	-7.2	-1.5	-9.3
CN(C)S(=O)(=O)c1ccc(Cl)c(NC(=O)CN2C(=O)NC(C)(C3CC3)C2=O)c1 (centres undefined)	0.9	nt	16.4	0.1	-0.7	0.0	nt
CC1=CN2C(=N)/C(=C/c3cn(CCCOc4ccccc4C)c4ccccc34)C(=O)N=C2S1	-12.0	-19.4	62.3	44.3*	28.9	4.6	28.7
CCc1ccc(N2C(=O)C(Cl)=C(Nc3ccc(C(=O)N4CCCC4)cc3)C2=O)cc1	17.7	nt	nt	104.3*	-5.8	16.1	0.1
COc1cc(CNc2ccc3[nH]c(=O)[nH]c3c2)cc(Br)c1OCc1ccc(F)cc1	-6.7	nt	nt	67.3*	2.5	-6.1	28.2
Cc1cc(C)n(-c2nc(NC(C)(C)C)nc(NC(C)(C)C)n2)n1	-4.4	-3.6	78.4*	108.3*	8.9	2.7	45.3*
COc1ccc(C(=O)Nc2ccccc2C(=O)N/N=C/c2ccccn2)cc1OC	-16.2	nt	51.5	101.2*	9.0	nt	100.0*
COc1ccc(N(C(=O)c2ccccc2OC(C)=O)C(C)C2CC2)cc1 (centres undefined)	7.6	-17.3	26.7	-1.5	3.9	-4.6	nt
COc1cc2c(cc1OC)C(Nc1ccccc1)=NC(C)(C)C2	-3.6	2.2	34.5	4.8	-0.6	-2.1	nt
CCN(c1cccc(C)c1)S(=O)(=O)c1c(C)[nH]c(C)c1C(=O)N1CCCCC1	-9.5	nt	nt	2.1	-0.6	5.5	nt
Cc1cccc(CSc2cccc3cccnc23)c1	7.5	12.1	0.1	406.9*	5.1	5.3	253.7*
O=C1C=C(N2CCOCC2)c2ccccc2C1=O	-1.6	nt	nt	41.4*	-8.4	-1.8	2.6
C=C(CN(C)C)C(=O)c1ccc2c(c1)OCO2	4.3	nt	nt	nt	nt	-1.2	nt
